# Assays:
# [1] = organism: Oryctolagus cuniculus; experiment: The maximal difference in conjunctival hyperemia between treated and control eyes. The effect was tested in rabbit at a dose of 0.5 (ug/eye)
# [2] = test system: Monkey; experiment: The maximal difference in Intraocular Pressure (IOP) measured in treated and control eyes. The effect was tested in monkey at a dose of 3.0 (ug/eye); type: functional, Cercopithecidae
# Method in brief: (§1)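 Cynomolgus monkeys trained for IOP measurement were sedated with ketamine (2–3 mg/kg) for transport and seated in restraint chairs under oxibuprocain local anaesthesia. One eye received a 10 µL drop of drug in 0.9% NaCl/0.5% polysorbate 80; the fellow eye received vehicle. IOP was read by pneumatonometer calibrated for monkey eyes before dosing and at 1, 2, 4 and 6 h. Matched-pair t test, n = 6.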
# [3] = test system: Monkey; experiment: The mean area between curves for Intraocular Pressure (IOP) measured in treated and control eyes. The effect was tested in monkey at a dose of 3.0 (ug/eye); type: functional, Cercopithecidae
# Method in brief: as §1
# [4] = organism: Felis catus; experiment: The mean area between curves for pupil diameter between treated and control eyes. The effect was tested in cats at a dose of 1.0 (ug/eye); type: functional
# Method in brief: (§2)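 Trained female cats, 2–3 kg, were dosed unilaterally with one 20 µL topical drop of drug in 0.9% NaCl/0.5% polysorbate 80, with vehicle in the contralateral eye. Horizontal pupil diameter was measured with a millimetre ruler under constant 10 lux illumination before dosing and at 1, 3, 6 and 23 h. Reported as maximal treated–control difference or as area between curves, per animal.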
# [5] = organism: Felis catus; experiment: The maximal difference in […] pupil diameter between treated and control eyes. The effect was tested in cats at a dose of 1.0 (ug/eye); type: functional
# Method in brief: as §2
# [6] = organism: Felis catus; experiment: The mean ocular irritation in the treated eyes. An arbitrary scale of from 0 to 3 was used, 0 indicates absence of irritation and 3 complete closure of the lids. The effect was tested in cats at a dose of 1.0 (ug/eye); type: functional
# Method in brief: (§3)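 Ocular irritation was scored in the treated eye of trained female cats, 2–3 kg. Drug was given as one topical 20 µL drop in 0.9% NaCl with 0.5% polysorbate 80. The contralateral eye got vehicle only.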
# [7] = organism: Oryctolagus cuniculus; experiment: The mean area between curves for conjunctival hyperemia between treated and control eyes. The effect was tested in rabbit at a dose of 0.5 (ug/eye)
# [8] = organism: Felis catus; experiment: The maximal difference in Intraocular Pressure (IOP) between treated and control eyes. The effect was tested in cats at a dose of 1.0 (ug/eye); type: functional
# Method in brief: (§4)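 Domestic female cats, 2–3 kg, trained for IOP measurement. One eye received a topical drop (20 µL) of drug in 0.9% NaCl with 0.5% polysorbate 80; the other eye received vehicle. IOP was read by pneumatonometer under oxibuprocain local anaesthesia before dosing and at 1, 3, 6 and 23 h. The maximal treated-minus-control difference was taken. Area between curves is the treated-eye AUC minus control-eye AUC, per animal.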
# [9] = organism: Felis catus; experiment: The mean area between curves for Intraocular Pressure (IOP) measured in treated and control eyes. The effect was tested in cats at a dose of 1.0 (ug/eye); type: functional
# Method in brief: as §4
# [10] = organism: Felis catus; experiment: The mean area between curves for pupil diameter between treated and control eyes. The effect was tested in cats at a dose of 3.0 (ug/eye); type: functional
# Method in brief: as §2
# [11] = organism: Felis catus; experiment: The mean area between curves for Intraocular Pressure (IOP) measured in treated and control eyes. The effect was tested in cats at a dose of 3.0 (ug/eye); type: functional
# Method in brief: as §4
# [12] = organism: Felis catus; experiment: The maximal difference in Intraocular Pressure (IOP) between treated and control eyes. The effect was tested in cats at a dose of 3.0 (ug/eye); type: functional
# Method in brief: as §4
# [13] = organism: Felis catus; experiment: The mean ocular irritation in the treated eyes. An arbitrary scale of from 0 to 3 was used, 0 indicates absence of irritation and 3 complete closure of the lids. The effect was tested in cats at a dose of 3.0 (ug/eye); type: functional
# Method in brief: as §3
# [14] = organism: Felis catus; experiment: The maximal difference in […] pupil diameter between treated and control eyes. The effect was tested in cats at a dose of 3.0 (ug/eye); type: functional
# Method in brief: as §2
Compound,Hmax [1],Imax [2] [mmHg],I ABC [3],P ABC [4],Pmax [5] [mm],Irritation [6] [arbitrary units],H ABC [7],Imax [8] [mmHg],I ABC [9],P ABC [10],I ABC [11],Imax [12] [mmHg],Irritation [13] [arbitrary units],Pmax [14] [mm]
CC(C)OC(=O)CCC/C=C\C[C@@H]1[C@@H](/C=C/[C@@H](O)CCc2ccc(-c3cccs3)cc2)[C@H](O)C[C@@H]1O,0.3,<1.5,6.5,-2.2,< -0.9,0.4,0,<-4.2,-84,,,,,
CC(C)OC(=O)CCC/C=C\C[C@@H]1[C@@H](/C=C/[C@@H](O)CCc2cccc(-c3ccsc3)c2)[C@H](O)C[C@@H]1O,<1.3,,,-1.7,< -1,0.1,<2.9,-1.1,-21,,,,,
CC(C)OC(=O)CCC/C=C\C[C@@H]1[C@@H](/C=C/[C@@H](O)CCc2cccc(-c3cccs3)c2)[C@H](O)C[C@@H]1O,<0.9,,,-9.2,< -1.5,0.1,<2.6,<-3,<-40,<-28,-10.3,-1.2,0.3,< -3.5
CC(C)OC(=O)CCC/C=C\C[C@@H]1[C@@H](/C=C/[C@@H](O)CCc2cccc(-c3ccccc3)c2)[C@H](O)C[C@@H]1O,<0.9,,,2.3,-0.3,0.1,<1.9,<-4,<-30,,,,,
CC(=O)c1ccc(CC[C@H](O)/C=C/[C@@H]2[C@@H](C/C=C\CCCC(=O)OC(C)C)[C@@H](O)C[C@H]2O)cc1,-0.2,<-2.3,<-10,1.4,0.2,0,-0.5,-0.3,-4.3,,,,,
CC(=O)c1cccc(CC[C@H](O)/C=C/[C@@H]2[C@@H](C/C=C\CCCC(=O)OC(C)C)[C@@H](O)C[C@H]2O)c1,-0.1,<-2.8,<-12.3,<-30,< -1.8,1.3,0,0.7,7.1,,,,,
CC(C)OC(=O)CCC/C=C\C[C@@H]1[C@@H](/C=C/[C@@H](O)CCc2cccc(-c3ccco3)c2)[C@H](O)C[C@@H]1O,<0.3,,,,,,0.3,,,-2.5,9.8,0.8,0.1,-0.3
CC(C)OC(=O)CCC/C=C\C[C@@H]1[C@@H](/C=C/[C@@H](O)CCc2ccc(-c3ccoc3)cc2)[C@H](O)C[C@@H]1O,0.2,,,,,,0.3,,,,,,,
CC(C)OC(=O)CCC/C=C\C[C@@H]1[C@@H](/C=C/[C@@H](O)CCc2cccc(-c3ccoc3)c2)[C@H](O)C[C@@H]1O,<0.5,,,,,,1.3,,,<-9.3,-24.4,-3,0.5,-1.3
CC(C)OC(=O)CCC/C=C\C[C@@H]1[C@@H](/C=C/[C@H](O)CCc2ccc(-c3ccoc3)cc2)[C@H](O)C[C@@H]1O,-0.3,,,,,,-0.7,,,,,,,
CC(C)OC(=O)CCC/C=C\C[C@@H]1[C@@H](/C=C/[C@H](O)CCc2cccc(-c3ccoc3)c2)[C@H](O)C[C@@H]1O,<0.5,,,,,,<1.6,,,-13,-16.3,-3,0,-1.3
CC(C)OC(=O)CCC/C=C\C[C@@H]1[C@@H](/C=C/[C@H](O)CCc2cccc(-c3ccco3)c2)[C@H](O)C[C@@H]1O,0.3,,,,,,0.4,,,-5.7,-8,-1.2,0.4,-0.3
CC(C)OC(=O)CCC/C=C\C[C@@H]1[C@@H](/C=C/[C@H](O)CCc2ccc(-c3ccco3)cc2)[C@H](O)C[C@@H]1O,<0.5,,,,,,<1,,,<-10.6,-25.8,2.5,0.2,< -1.5
CC(C)OC(=O)CCC/C=C\C[C@@H]1[C@@H](/C=C/[C@H](O)CCc2cccc(-c3ccccc3)c2)[C@H](O)C[C@@H]1O,<0.7,,,6.5,0.5,0,<2.2,<-1.5,-23.5,,,,,
Cc1ccc(CC[C@@H](O)/C=C/[C@@H]2[C@@H](C/C=C\CCCC(=O)OC(C)C)[C@@H](O)C[C@H]2O)cc1,0.2,,,,,,-0.2,,,-0.2,-10.8,-1.8,0,-0.2
CC(=O)c1ccc(CC[C@@H](O)/C=C/[C@@H]2[C@@H](C/C=C\CCCC(=O)OC(C)C)[C@@H](O)C[C@H]2O)cc1,-0.2,,,0.2,-0.2,0,-0.3,-1.8,-17.9,,,,,
CC(C)OC(=O)CCC/C=C\C[C@@H]1[C@@H](/C=C/[C@H](O)CCc2ccc(-c3cccs3)cc2)[C@H](O)C[C@@H]1O,0.3,,,,,,0.3,,,0,4.2,-1.3,0.2,0
CC(C)OC(=O)CCC/C=C\C[C@@H]1[C@@H](/C=C/[C@H](O)CCc2cccc(-c3cccs3)c2)[C@H](O)C[C@@H]1O,0.2,,,<-12.4,< -1.3,0.3,0.1,<2.2,12.8,,,,,
CC(=O)c1cccc(CC[C@@H](O)/C=C/[C@@H]2[C@@H](C/C=C\CCCC(=O)OC(C)C)[C@@H](O)C[C@H]2O)c1,-0.3,,,1.2,0.6,0.3,-0.7,-4,-43.3,-1.4,-23.8,<-2.6,0.1,< -0.7
CC(C)OC(=O)CCC/C=C\C[C@@H]1[C@@H](/C=C/[C@H](O)CCc2cccc(-c3ccsc3)c2)[C@H](O)C[C@@H]1O,-0.3,,,<-14,< -1,0.1,-0.8,1.7,16,,,,,
Cc1cccc(CC[C@@H](O)/C=C/[C@@H]2[C@@H](C/C=C\CCCC(=O)OC(C)C)[C@@H](O)C[C@H]2O)c1,0.2,,,<-13.3,< -1.5,0.1,-0.1,-0.3,-1.8,,,,,
CC(C)OC(=O)CCC/C=C\C[C@@H]1[C@@H](/C=C/[C@H](O)CCc2ccc(-c3ccsc3)cc2)[C@H](O)C[C@@H]1O,-0.2,,,-1.8,< -0.7,0,-0.1,-0.3,-3.1,,,,,
CC(C)OC(=O)CCC/C=C\C[C@@H]1[C@@H](/C=C/[C@H](O)CCc2ccccc2)[C@H](O)C[C@@H]1O,<1.7,,,<-50.5,< -5.7,0,,-0.5,0.3,,,,,
